Screening results deposited in PubChem by several laboratories.
m5-HT2A agonist: agonists of mouse serotonin 5-HT2A receptor (HTR2A); CHO-K1 mHTR2A beta-arrestin complementation, luminescence; percent of 30 µM serotonin response; P35363; activation, % at 7.6 µM; 360,000 tested, 0.66% active;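 active means activation above a run cutoff, the mean activation of all tested compounds plus 3 SD, cut at about 14% in these data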
PREPL inh: human PREPL enzyme inhibition | Q4J6C6 | recombinant PREPL, fluorescence polarization activity-based probe | inhibition, % at 5.96 µM | 320,000 tested, 0.68% active | AID 2751; in the data active means inhibition above about 43%
MC4R antag cAMP: blocks human MC4R cAMP signaling. P32245. MC4R-expressing cells, MTII-stimulated cAMP, LANCE TR-FRET. inhibition, % at 6.5 µM. 360,000 tested, 0.48% active;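 active means inhibition above its plate's cutoff, the mean of tested wells on that plate plus 3 SD, cut at about 29% in these data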
Target sequence (P32245 whole entry, looked up): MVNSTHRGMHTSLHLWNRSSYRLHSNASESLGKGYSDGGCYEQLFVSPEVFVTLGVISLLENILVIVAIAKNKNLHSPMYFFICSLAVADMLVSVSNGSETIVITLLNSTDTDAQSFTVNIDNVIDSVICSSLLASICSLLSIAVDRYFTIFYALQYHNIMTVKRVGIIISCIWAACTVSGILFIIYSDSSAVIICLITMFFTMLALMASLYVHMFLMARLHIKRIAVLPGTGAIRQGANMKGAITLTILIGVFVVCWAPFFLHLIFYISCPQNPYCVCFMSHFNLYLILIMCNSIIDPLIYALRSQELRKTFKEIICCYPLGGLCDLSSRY
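Assay system: U2OS cells stably expressing human melanocortin 4 receptor (MC4R) / Dosing: 6.5 µM / Timing: compound 30 min, challenge 1 h, detection 1 h / Measured by: Eu-cAMP/anti-cAMP TR-FRET, emission 671 nm / Replicates: singlicate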
NTR1 agonist: NTR1 (human) agonism; P30989; NTR1-U2OS beta-arrestin-GFP spot imaging, agonist mode; activation, % at 20 µM; 330,000 tested, 0.17% active;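 active means activation at or above 40% of the spot to cytoplasm intensity ratio, with at least 20 cells analyzed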
Target sequence (P30989 whole entry, looked up): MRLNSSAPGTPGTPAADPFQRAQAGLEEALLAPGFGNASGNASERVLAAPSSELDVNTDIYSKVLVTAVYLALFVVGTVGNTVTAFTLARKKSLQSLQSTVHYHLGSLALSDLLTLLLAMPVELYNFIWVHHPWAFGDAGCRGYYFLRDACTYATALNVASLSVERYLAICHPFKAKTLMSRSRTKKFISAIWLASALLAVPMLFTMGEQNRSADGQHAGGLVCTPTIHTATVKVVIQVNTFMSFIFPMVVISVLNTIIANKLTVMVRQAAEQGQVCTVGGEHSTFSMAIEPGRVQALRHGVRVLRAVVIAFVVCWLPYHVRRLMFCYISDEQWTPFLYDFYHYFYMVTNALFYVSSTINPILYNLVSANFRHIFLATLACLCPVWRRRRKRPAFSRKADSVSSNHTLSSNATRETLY
MC4R barr agon: agonists of human melanocortin 4 receptor (MC4R) beta-arrestin; P32245; U2OS MC4R beta-arrestin complementation, luminescence; percent of melanotan II response, DMSO zero; activation, % at 8.9 µM; 360,000 tested, 0.98% active;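 active means activation above a per-plate cutoff, the mean activation of sample wells on that plate plus 3 SD, cut at about 8% in these data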
Lipid droplet: hepatic lipid droplet formation modulation. inhibition, % at 6.5 µM. AML12 mouse hepatocytes, oleate lipid droplets, BODIPY imaging. AID 1656. 240,000 tested, 0.4% active;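 active means lipid droplet intensity inhibited by at least 50%, with more than 500 cells counted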
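Test system: AML12 mouse liver cells; schedule: overnight exposure; technique: high-content imaging of BODIPY-stained droplets and DAPI nuclei; read-out: % inhibition of corrected integrated BODIPY droplet signal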
cAMP nonselect: counter-screen for MC4R antagonists: nonselective cAMP signaling inhibitors; AID 602193; inhibition, % at 6.5 µM; shares compounds with MC4R antag cAMP; parental U2OS, forskolin cAMP, LANCE TR-FRET; 1,600 tested, 26% active;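 active means mean inhibition over triplicates above the low-control well mean plus 3 SD, set per campaign, cut at about 13% in these data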;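 further: signal is single emission at 671 nm which falls as cellular cAMP rises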
MC4R antag conf: human MC4R cAMP antagonism confirmation; 1,600 tested, 27% active; shares compounds with MC4R antag cAMP; inhibition, % at 6.5 µM; MC4R-expressing cells, MTII-stimulated cAMP, TR-FRET; in the data active means inhibition above about 29%
Of the large screens only hits and unclear results are named; the others gave an inactive call (follow-up assays come after a bar, where shown). Only some compounds are listed: those with a hit (about 2.7% of all), similar ones and a draw of the others.

O=C(CSc1c2c(nc3cc(Cl)ccc13)CCCC2)NCCCN1CCOCC1	none
O=C1CCC(C(=O)Nc2ccccc2)N1 (configuration not stated)	none
O=C(O)c1ccc(NC(=O)c2ccc(COc3ccccc3)o2)cc1	MC4R antag cAMP 28.7 (no result: PREPL inh) | cAMP nonselect inactive | MC4R antag conf inactive
COc1cc(-c2nc3ccc4ccccc4c3c3c2CCC3)cc(OC)c1OC	MC4R antag cAMP 32.2 (no result: Lipid droplet) | cAMP nonselect inactive | MC4R antag conf 31.3
COc1cc(C(=S)N2CCOCC2)ccc1OC(=O)c1ccc([N+](=O)[O-])cc1[N+](=O)[O-]	MC4R antag cAMP 37.3 | cAMP nonselect inactive | MC4R antag conf inactive
CN(CC(=O)Nc1c(Cl)cccc1Cl)C(=O)CCC1CCCC1	none
O=C(C[C@@H]1C/C=C/CC[C@H](Cc2ccc(F)cc2)C(=O)OCCNC1=O)N[C@H](CO)Cc1ccccc1	none (no result: Lipid droplet)
CC1(C(=O)NCC2CC2)Cc2c(-c3ccc4c(c3)OCO4)ccnc2O1 (configuration not stated)	none (no result: PREPL inh, NTR1 agonist, Lipid droplet)
CCOc1ccc(NC(=O)c2ccc(CC)s2)c([N+](=O)[O-])c1	none
O=C(Nc1nc(-c2ccc(Cl)cc2)cs1)C1CCCO1 (configuration not stated)	none
COc1ccccc1CN(C)C(=O)c1ccc(COc2ccccc2)cc1	MC4R antag cAMP 31.4 | cAMP nonselect inactive | MC4R antag conf inactive
CCOCCCNCc1cc(Cl)cc(Cl)c1OCC	MC4R antag cAMP 31.4 | cAMP nonselect inactive | MC4R antag conf inactive
O=C1/C(=C/c2ccc([N+](=O)[O-])cc2)C=C(c2ccccc2)N1c1ccc(O)cc1	MC4R antag cAMP 32.4 | cAMP nonselect inactive | MC4R antag conf inactive
COc1cc([N+](=O)[O-])ccc1NC(=S)NC(=O)CC(C)(C)C	MC4R antag cAMP 30.3 | cAMP nonselect inactive | MC4R antag conf 32.3
C/C=C/c1cccc(-c2nc(C(=O)NC3Cc4ccccc4C3)cc3c2[C@@H](CCO)N(C(C)=O)C3)c1	none (no result: PREPL inh, MC4R antag cAMP, NTR1 agonist, MC4R barr agon, Lipid droplet)
CC1CC(C)CN(C(=O)Nc2ccc(Br)cc2)C1 (configuration not stated)	MC4R antag cAMP 30 | cAMP nonselect inactive | MC4R antag conf inactive
O=C(Nc1nc(-c2ccccn2)cs1)c1cc(Cl)ccc1[N+](=O)[O-]	MC4R antag cAMP 29 | cAMP nonselect 32 | MC4R antag conf inactive
O=C(Nc1nnc(-c2ccncc2)o1)c1ccc(Br)s1	none
COc1ccccc1-c1n[nH]c(=S)o1	none
CCN(CC)c1ccc2nc3c4ccccc4c(=O)cc-3oc2c1	none (no result: m5-HT2A agonist, PREPL inh, MC4R antag cAMP, MC4R barr agon)
Cc1c(NC(=O)c2ccccc2NC(=O)c2ccccc2)cccc1C(=O)O	none
CSCCC(NS(=O)(=O)c1cccc(C(F)(F)F)c1)C(=O)N(C)CCOc1ccc(Cl)cc1 (configuration not stated)	none (no result: Lipid droplet)
Cc1cccc(C)c1NC(=O)CCCSc1nnc(N)s1	MC4R antag cAMP 32.8 | cAMP nonselect inactive | MC4R antag conf inactive
O=C1C=CC(=O)N1CCCCCCCCCCN1C(=O)C=CC1=O	MC4R antag cAMP 78 (no result: PREPL inh, NTR1 agonist, Lipid droplet) | cAMP nonselect 20 | MC4R antag conf 49
CC(C)Cc1cc(CNC(=O)C2CCC(=O)N(Cc3cccc(C(F)(F)F)c3)C2)on1 (configuration not stated)	none
O=C(CSc1nc2ccccc2s1)N1N=C(c2cccs2)CC1c1ccc(F)cc1 (configuration not stated)	none
CC1(C)CC(=O)C(C(=O)/C=C/NCCc2ccccc2)C(=O)C1	none
Cc1ccccc1CNC(=O)CN1C(=O)c2ccccc2S1(=O)=O	MC4R antag cAMP 29 | cAMP nonselect inactive | MC4R antag conf inactive
O=C(CNS(=O)(=O)c1ccc2ccccc2c1)OCc1nnc(-c2ccccc2)o1	MC4R antag cAMP 35.3 | cAMP nonselect 17.1 | MC4R antag conf 35.5
Cc1ccc(OCC(=O)NNC(=O)C2CCN(c3nc(C)cc(C)n3)CC2)cc1	MC4R antag cAMP 29 (no result: Lipid droplet) | cAMP nonselect inactive | MC4R antag conf inactive
O=C(c1ccc(CS(=O)(=O)c2ccc(Br)cc2)o1)N1CCOCC1	none (no result: Lipid droplet)
CC(=O)Oc1ccc(C23CC4CC(CC(C4)C2)C3)cc1C(=O)O	none (no result: m5-HT2A agonist, MC4R antag cAMP, MC4R barr agon)
CCc1ccccc1NC(=O)NNC(=O)CCc1ccc(OC)cc1	none (no result: PREPL inh)
CS(=O)(=O)Nc1cccc(NC(=O)c2cccc3c(-c4cccc(C(N)=O)c4)coc23)c1	MC4R antag cAMP 44 (no result: PREPL inh, NTR1 agonist, Lipid droplet) | cAMP nonselect inactive | MC4R antag conf inactive
Cc1ccc(C(C(=O)NC2CCCCC2)N(CC2CCCO2)C(=O)CCCC(=O)Nc2ccccn2)cc1 (configuration not stated)	none
Cc1[nH]c2ccccc2c1C(=O)C(=O)NCCCc1ccccc1	none
O=C(O)COc1ccc2nsnc2c1Cl	MC4R antag cAMP 70 (no result: Lipid droplet) | cAMP nonselect 46 | MC4R antag conf 81
COc1ccc(C2C(CC(=O)O)=C(O)C(=O)N2c2ccccc2)cc1 (configuration not stated)	none (no result: Lipid droplet)
CCOC(=O)C1CCCN(C(=O)Cn2sc3nc(C)cc(C)c3c2=O)C1 (configuration not stated)	MC4R antag cAMP 41.7 (no result: Lipid droplet) | cAMP nonselect inactive | MC4R antag conf 30.1
O=C(Nc1ccccc1)Nc1ccccc1NS(=O)(=O)c1cccs1	MC4R antag cAMP 30.0 | cAMP nonselect inactive | MC4R antag conf inactive
CCCN(CC(=O)Nc1ccccc1C)C(=O)CCN1C(=O)c2cccc([N+](=O)[O-])c2C1=O	MC4R antag cAMP 29.7 (no result: Lipid droplet) | cAMP nonselect 21.4 | MC4R antag conf 32.9
CCOC(=O)Cc1csc(NC(=O)CCN2C(=O)c3cccc([N+](=O)[O-])c3C2=O)n1	MC4R antag cAMP 44.1 | cAMP nonselect inactive | MC4R antag conf inactive
CCOC(=O)c1cnc2ccc(C)cc2c1Nc1ccc(N2CCOCC2)cc1	MC4R antag cAMP 30.5 | cAMP nonselect inactive | MC4R antag conf 37.8
CS(=O)(=O)NCCNC(=O)c1cc(OCC(F)(F)F)ccc1OCC(F)(F)F	none
CC(NC(=O)CN(c1cccc(C(F)(F)F)c1)S(=O)(=O)c1ccc(Cl)c([N+](=O)[O-])c1)c1ccccc1 (configuration not stated)	MC4R antag cAMP 31.2 | cAMP nonselect 13.8 | MC4R antag conf 41.9
CC1CC(Nc2ccccc2)c2ccccc2N1C(=O)c1ccncc1 (configuration not stated)	MC4R antag cAMP 33.6 | cAMP nonselect inactive | MC4R antag conf inactive
CCC(C)NS(=O)(=O)c1ccc(S(=O)(=O)N(CCc2ccc(OC)c(OC)c2)Cc2cccs2)cc1 (configuration not stated)	MC4R antag cAMP 32 | cAMP nonselect inactive | MC4R antag conf inactive
COc1ccc(-c2cnc3c(NC(C)=O)cc(-c4cccc(NS(C)(=O)=O)c4)cn23)cc1OC	none (no result: PREPL inh, NTR1 agonist, Lipid droplet)
